The source made the active and inactive calls. The calls are words filed in the database; no cut-off is given here.
What was measured:
[1] = Inhibition of constitutively activated GST-tagged human MEK1 S218D/[…] (MEK1DD) mutant assessed blocking of increase in bovine MBP kinase activity of recombinant His6-tagged ERK2 using [gamma32P]ATP by liquid scintillation counting method
Method in brief: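 GST-MEK1DD (50 ng) preincubated 30 min at 30 °C with inhibitor or vehicle and 50 μM ATP plus 5 μCi [γ-32P]ATP, in 20 mM Hepes, 10 mM MgCl2, 1 mM DTT, pH 7.4. His6-ERK2 (300 ng, E. coli-expressed) added for 30 min, then MBP (0.2 mg/mL) for 10 min. Controls run without ERK2. Stopped with Laemmli buffer. IC50 from duplicate determinations.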

[2] = biological target: Dual specificity mitogen-activated protein kinase kinase MEK1/2 (Rattus norvegicus, UniProt Q01986+P36506); assay: Inhibition of MEK1/2 in rat IEC6 cells assessed as reduction in ERK1/2 loop phosphorylation dosed 30 mins before to stimulation with 10% serum for 5 mins by immunoblotting method
Method in brief: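 IEC-6 cells grown in DMEM/10% FBS, then made quiescent at 95% confluence in serum-free DMEM-Ham's F-12 (1:1) with 15 mM Hepes pH 7.4 and 0.1% BSA for 24 h. Compounds added in DMSO. Lysates immunoblotted for phospho-ERK1/2 (Thr202/Tyr204), with total ERK1/2 and HSC70 as loading controls. Bands quantified by densitometry. IC50 from triplicate determinations.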

[3] = biological target: Dual specificity mitogen-activated protein kinase kinase 1 (Homo sapiens) (UniProt Q02750); assay: Inhibition of MEK1 (unknown origin) at 1 uM
HT-29 = assay: Antiproliferative activity against human HT-29 cells after 5 days by WST1 assay; assay type: functional, cell-based; conditions: HT-29, 120 h
Method in brief: (§1)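 Cells seeded at 2×10^3 (HCT 116, HT-29) or 1.2×10^3 (A-375, A549) per well in DMEM with 10% FBS, 2 mM glutamine and antibiotics. Compounds added in DMSO, with medium changed daily for 5 days. WST-1 then added for 1 h. Absorbance read at 450 nm, reference 620 nm. Triplicate wells.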

A-375 = assay: Antiproliferative activity against human A375 cells after 5 days by WST1 assay; assay type: functional, cell-based; conditions: A-375, 120 h; method in brief: as §1
A549 = assay: Antiproliferative activity against human A549 cells after 5 days by WST1 assay; assay type: functional, cell-based; conditions: A549, 120 h; method in brief: as §1
[4] = Antiproliferative activity against human HCT116 cells after 5 days by WST1 assay; assay type: functional, cell-based; conditions: HCT-116, 120 h; method in brief: as §1
Homo sapiens = species: Homo sapiens; assay: Potency index, ratio of IC50 for PD98059 to IC50 for test compound against constitutively activated GST-tagged human MEK1 S218D/[…] (MEK1DD) mutant

Sequence of Dual specificity mitogen-activated protein kinase kinase 1 (Homo sapiens) (Q02750 whole entry): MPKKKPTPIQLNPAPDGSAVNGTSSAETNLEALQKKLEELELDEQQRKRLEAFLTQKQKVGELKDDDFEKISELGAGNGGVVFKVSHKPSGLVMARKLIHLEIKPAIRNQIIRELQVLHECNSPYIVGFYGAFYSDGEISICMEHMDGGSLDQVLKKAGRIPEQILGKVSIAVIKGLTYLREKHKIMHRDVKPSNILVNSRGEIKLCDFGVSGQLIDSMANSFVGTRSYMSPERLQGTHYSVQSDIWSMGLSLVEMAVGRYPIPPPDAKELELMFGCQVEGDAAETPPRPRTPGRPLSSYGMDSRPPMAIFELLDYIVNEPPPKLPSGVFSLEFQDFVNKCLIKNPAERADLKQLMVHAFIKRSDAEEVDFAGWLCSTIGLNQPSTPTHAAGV

Compound	IC50 [1] [µM]	IC50 [2] [µM]	further results
COc1cccc(-c2cc(=O)c3cc(Cl)cc(NCCCO)c3o2)c1N	0.03	1.6	inhibition [3]: Active; IC50 (HT-29): 1.6 µM; IC50 (A-375): 5.9 µM; IC50 (A549): 12 µM; IC50 [4]: 10.3 µM; Ratio IC50 (Homo sapiens): < 100
COc1cccc(-c2cc(=O)c3cc(Cl)cc(CCCN)c3o2)c1N	4.4	–	–
COc1cccc(-c2cc(=O)c3ccccc3o2)c1N	2	4.2	IC50 (HT-29): 4 µM
COc1cccc(-c2cc(=O)c3cc(Cl)cc(NCCCN)c3o2)c1N	10.3	> 100	–
COc1cccc(-c2cc(=O)c3cccc(NCCCO)c3o2)c1N	–	0.097	–
COc1cccc(-c2cc(=O)c3cccc(NCC[C@H](O)CO)c3o2)c1N	–	0.073	–
COCCCNc1cc(Cl)cc2c(=O)cc(-c3cccc(OC)c3N)oc12	9.1	> 100	–
COc1cccc(-c2cc(=O)c3cc(Cl)cc(NCc4ccccc4)c3o2)c1N	1.4	> 100	–
COc1cccc(-c2cc(=O)c3cc(Cl)cc(NCC[C@H](O)CO)c3o2)c1N	0.22	3.1	IC50 (HT-29): 3.7 µM; IC50 (A-375): 10.5 µM; IC50 (A549): 17.4 µM; IC50 [4]: 13 µM
COc1cccc(-c2cc(=O)c3cc(Cl)ccc3o2)c1N	6.4	> 100	–
COc1cccc(-c2cc(=O)c3cc(Cl)cc(NC4CCOCC4)c3o2)c1N	1.1	> 100	–
CCCCNc1cc(Cl)cc2c(=O)cc(-c3cccc(OC)c3N)oc12	1.9	> 100	–
CCOc1cccc(-c2cc(=O)c3ccccc3o2)c1N	1.9	1	–
COc1cccc(-c2cc(=O)c3cc(Cl)cc(NCCCN(C)C)c3o2)c1N	6.8	> 100	–
COc1cccc(-c2cc(=O)c3cc(Cl)cc(NC(C)C)c3o2)c1N	2.7	> 100	–

— ChEMBL document CHEMBL3352752, “Towards the development of chromone-based MEK1/2 modulators” (Eur J Med Chem, 2014)
